Columns and labels:
[1] = biological target: T1, RNA-directed RNA polymerase (Hepacivirus hominis, UniProt O39930); test: Inhibitory concentration against RNA dependent RNA polymerase Nonstructural protein 5B of genotype 1a Hepatitis C virus
Outline: (§1)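 A biochemical assay on NS5B polymerase enzyme gave the IC50 values, run separately for genotype 1a and 1b.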

[2] = biological target: T1, RNA-directed RNA polymerase; test: Inhibitory concentration against RNA dependent RNA polymerase Nonstructural protein 5B of genotype 1b Hepatitis C virus; outline: as §1
[3] = biological target: T1, RNA-directed RNA polymerase; test: Effective concentration against RNA dependent RNA polymerase Nonstructural protein 5B of genotype 1b Hepatitis C virus
Outline: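 Activity measured in an HCV replicon assay, with EC50 values derived from it.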

T1 sequence (O39930 whole entry): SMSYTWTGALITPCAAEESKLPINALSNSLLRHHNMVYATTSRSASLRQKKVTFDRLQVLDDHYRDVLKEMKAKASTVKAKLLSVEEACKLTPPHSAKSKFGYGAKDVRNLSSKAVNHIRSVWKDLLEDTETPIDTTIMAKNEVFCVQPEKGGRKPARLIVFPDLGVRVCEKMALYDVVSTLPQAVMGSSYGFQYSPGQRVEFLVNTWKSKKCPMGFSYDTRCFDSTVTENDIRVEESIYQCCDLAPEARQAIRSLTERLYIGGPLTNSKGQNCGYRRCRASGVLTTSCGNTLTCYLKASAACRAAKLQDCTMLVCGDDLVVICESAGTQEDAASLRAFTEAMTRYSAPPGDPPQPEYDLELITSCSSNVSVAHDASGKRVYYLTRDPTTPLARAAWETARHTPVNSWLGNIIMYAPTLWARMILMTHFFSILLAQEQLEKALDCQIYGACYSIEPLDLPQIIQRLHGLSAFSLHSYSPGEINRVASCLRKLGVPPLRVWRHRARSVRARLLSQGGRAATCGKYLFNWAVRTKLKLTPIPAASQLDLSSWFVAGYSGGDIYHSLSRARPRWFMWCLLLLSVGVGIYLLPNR

Compound	IC50 [1] [nM]	IC50 [2] [nM]	EC50 [3] [nM]
CCCCCNn1c(=O)c(C2=NS(=O)(=O)c3ccccc3N2)c(O)c2ccccc21	928	–	–
Cc1ccccc1CNn1c(=O)c(C2=Nc3ccccc3S(=O)(=O)N2)c(O)c2ccccc21	6120	481	–
CC(C)COn1c(=O)c(C2=Nc3ccccc3S(=O)(=O)N2)c(O)c2cccnc21	–	20500	–
CC(C)CCn1c(=O)c(C2=NS(=O)(=O)c3ccccc3N2)c(O)c2cccnc21	–	69	–
CCC(CC)Cn1c(=O)c(C2=NS(=O)(=O)c3ccccc3N2)c(O)c2cccnc21	–	58	–
O=c1c(C2=Nc3ccccc3S(=O)(=O)N2)c(O)c2ccccc2n1NCc1nccs1	35800	674	–
CC(C)CCNn1c(=O)c(C2=Nc3ccccc3S(=O)(=O)N2)c(O)c2ccccc21	629	134	–
O=c1c(C2=NS(=O)(=O)c3ccccc3N2)c(O)c2cccnc2n1C1CCCCC1	–	50000	–
O=c1c(C2=NS(=O)(=O)c3ccccc3N2)c(O)c2cccnc2n1CC1CCCCC1	–	93	–
O=c1c(C2=NS(=O)(=O)c3ccccc3N2)c(O)c2cccnc2n1CCc1ccccc1	–	1490	–
O=c1c(C2=Nc3ccccc3S(=O)(=O)N2)c(O)c2ccccc2n1NCC1CCCCC1	2530	150	–
O=c1c(C2=NS(=O)(=O)c3ccccc3N2)c(O)c2ccccc2n1NCc1ccc(Cl)s1	4780	1450	–
O=c1c(C2=NS(=O)(=O)c3ccccc3N2)c(O)c2ccccc2n1NC1CCOCC1	4630	439	–
O=c1c(C2=Nc3ccccc3S(=O)(=O)N2)c(O)c2ccccc2n1NC1CCCCC1	356	60	1270
O=c1c(C2=Nc3ccccc3S(=O)(=O)N2)c(O)c2ccccc2n1NCc1cccs1	2330	125	–
O=c1c(C2=NS(=O)(=O)c3ccccc3N2)c(O)c2cccnc2n1Cc1ccccc1	–	83	–
O=c1c(C2=Nc3ccccc3S(=O)(=O)N2)c(O)c2ccccc2n1NCc1ccoc1	1550	133	–
CCCCNn1c(=O)c(C2=Nc3ccccc3S(=O)(=O)N2)c(O)c2ccccc21	951	161	3480
CC(C)(C)CCNn1c(=O)c(C2=NS(=O)(=O)c3ccccc3N2)c(O)c2ccccc21	411	135	–
O=c1c(C2=Nc3ccccc3S(=O)(=O)N2)c(O)c2ccccc2n1NCc1ccc(Br)cc1	10400	4690	–
CC(c1ccccc1)n1c(=O)c(C2=NS(=O)(=O)c3ccccc3N2)c(O)c2cccnc21 (configuration not stated)	–	4630	–

Compound	IC50 [1] [nM]	IC50 [2] [nM]	EC50 [3] [nM]
O=c1c(C2=NS(=O)(=O)c3ccccc3N2)c(O)c2ccccc2n1NCc1cccc(Br)c1	1040	75	–
Cc1cccc(CNn2c(=O)c(C3=NS(=O)(=O)c4ccccc4N3)c(O)c3ccccc32)c1	8210	212	–
CCC(CC)n1c(=O)c(C2=NS(=O)(=O)c3ccccc3N2)c(O)c2cccnc21	–	13200	–
CCC(CC)Nn1c(=O)c(C2=NS(=O)(=O)c3ccccc3N2)c(O)c2ccccc21	2460	120	–
O=c1c(C2=Nc3ccccc3S(=O)(=O)N2)c(O)c2ccccc2n1NCc1cccnc1	> 5000	221	–
O=c1c(C2=NS(=O)(=O)c3ccccc3N2)c(O)c2cccnc2n1OCc1ccccc1	–	58000	–
O=c1c(C2=NS(=O)(=O)c3ccccc3N2)c(O)c2ccccc2n1NCC1CC1	285	145	1050
CC(Nn1c(=O)c(C2=Nc3ccccc3S(=O)(=O)N2)c(O)c2ccccc21)c1ccccc1 (configuration not stated)	16500	1490	–
O=c1c(C2=Nc3ccccc3S(=O)(=O)N2)c(O)c2ccccc2n1NCc1ccccc1Br	6720	469	–
Cc1ccc(CNn2c(=O)c(C3=Nc4ccccc4S(=O)(=O)N3)c(O)c3ccccc32)cc1	> 5000	> 5000	–
CC(C)CNn1c(=O)c(C2=NS(=O)(=O)c3ccccc3N2)c(O)c2ccccc21	941	101	1350
O=c1c(C2=Nc3ccccc3S(=O)(=O)N2)c(O)c2ccccc2n1NCC1CCCC1	747	150	–
O=c1c(C2=Nc3ccccc3S(=O)(=O)N2)c(O)c2ccccc2n1NCc1ccccc1	5090	129	15700
O=c1c(C2=Nc3ccccc3S(=O)(=O)N2)c(O)c2ccccc2n1NCC1CCC1	278	108	103
O=c1c(C2=NS(=O)(=O)c3ccccc3N2)c(O)c2ccccc2n1NCc1ccco1	3260	305	–
CCCC(CCC)Nn1c(=O)c(C2=Nc3ccccc3S(=O)(=O)N2)c(O)c2ccccc21	2240	1800	–
CCCC(CC)Nn1c(=O)c(C2=Nc3ccccc3S(=O)(=O)N2)c(O)c2ccccc21 (configuration not stated)	1890	386	–
CC(C)Nn1c(=O)c(C2=NS(=O)(=O)c3ccccc3N2)c(O)c2ccccc21	6350	640	–
CCCC(Nn1c(=O)c(C2=NS(=O)(=O)c3ccccc3N2)c(O)c2ccccc21)C(C)C (configuration not stated)	6400	1130	–
Cc1ccsc1CNn1c(=O)c(C2=NS(=O)(=O)c3ccccc3N2)c(O)c2ccccc21	15000	1190	–

Source: ChEMBL document CHEMBL1142034, “Inhibitors of HCV NS5B polymerase: synthesis and structure-activity relationships of N-1-heteroalkyl-4-hydroxyquinolon-3-yl-benzothiadiazines” (Bioorg Med Chem Lett, 2005)
